ChEMBL document CHEMBL1142286, “2-Oxo-tetrahydro-1,8-naphthyridines as selective inhibitors of malarial protein farnesyltransferase and as anti-malarials” (Bioorg Med Chem Lett, 2008)

Legend:
Plasmodium falciparum [1] = test: Inhibition of Plasmodium falciparum protein farnesyltransferase at 50 nM
Rattus norvegicus [2] = organism: Rattus norvegicus; test: Inhibition of rat protein farnesyltransferase at 0.5 nM
Plasmodium falciparum [3] = test: Antimalarial activity against chloroquine-sensitive Plasmodium falciparum 3D7 in human red blood cells after 48 hrs; assay type: functional; conditions: 3D7, 48 h, read-out: ED50 (the source's name)
Method in brief: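 P. falciparum strain 3D7 (chloroquine-sensitive) grown in red blood cell cultures. ED50 was taken as the compound concentration that inhibits parasite growth by 50%.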

Rattus norvegicus [4] = organism: Rattus norvegicus; test: Inhibition of rat protein farnesyltransferase at 5000 nM
Plasmodium falciparum [5] = test: Inhibition of Plasmodium falciparum protein farnesyltransferase at 5 nM
[6] = (§1) Metabolic stability assessed as half life in mouse liver microsomes; assay type: ADME, Microsome; conditions: liver microsomes
Method in brief: (§2)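 Compound incubated with mouse liver microsomes. Half-time is for the loss of parent compound, in minutes.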

Rattus norvegicus [7] = organism: Rattus norvegicus; test: Inhibition of rat protein farnesyltransferase at 500 nM
Rattus norvegicus [8] = organism: Rattus norvegicus; test: Inhibition of rat protein geranylgeranyltransferase 1 at 1 uM
Method in brief: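 Run like the rat PFT assay, but with rat PGGT-I (5 ng), H-Ras-CVLL peptide as substrate, and [3H]geranylgeranyl pyrophosphate as donor. Read-out is percent inhibition at a single inhibitor concentration.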

Rattus norvegicus [9] = organism: Rattus norvegicus; test: Inhibition of rat protein farnesyltransferase at 50 nM
Plasmodium falciparum [10] = test: Antimalarial activity against chloroquine-resistant Plasmodium falciparum K1 in human red blood cells after 48 hrs; assay type: functional; conditions: K1, 48 h, read-out: ED50 (the source's name)
Method in brief: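 Parasites grown in red blood cell cultures; ED50 is the concentration that inhibits parasite growth by 50%.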

Plasmodium falciparum [11] = test: Inhibition of Plasmodium falciparum protein farnesyltransferase at 0.5 nM
Rattus norvegicus [12] = organism: Rattus norvegicus; test: Inhibition of rat protein farnesyltransferase at 5 nM
Plasmodium falciparum [13] = test: Inhibition of Plasmodium falciparum protein farnesyltransferase at 500 nM
Plasmodium falciparum [14] = test: Antimalarial activity against Plasmodium falciparum; assay type: functional; conditions: read-out: ED50
Method in brief: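 P. falciparum parasites (chloroquine-sensitive strain 3D7 and chloroquine-resistant strain K1) were grown in red blood cell cultures with compound. ED50 is the concentration giving 50% inhibition of parasite growth, in nM.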

Liver = test: as §1; assay type: ADME, Microsome; conditions: microsomes; method in brief: as §2

| SMILES | inhibition (Plasmodium falciparum [1]) [%] | inhibition (Rattus norvegicus [2]) [%] | EC50 (Plasmodium falciparum [3]) [nM] | inhibition (Rattus norvegicus [4]) [%] | inhibition (Plasmodium falciparum [5]) [%] | half-life [6] [min] | inhibition (Rattus norvegicus [7]) [%] | inhibition (Rattus norvegicus [8]) [%] | inhibition (Rattus norvegicus [9]) [%] | EC50 (Plasmodium falciparum [10]) [nM] | inhibition (Plasmodium falciparum [11]) [%] | inhibition (Rattus norvegicus [12]) [%] | inhibition (Plasmodium falciparum [13]) [%] | EC50 (Plasmodium falciparum [14]) [nM] | t1/2 (Liver) [min] |
| --- | --- | --- | --- | --- | --- | --- | --- | --- | --- | --- | --- | --- | --- | --- | --- |
| Cn1cnc(S(=O)(=O)N(Cc2ccc(S(C)(=O)=O)cc2)C2Cc3cc(C#N)cnc3N(Cc3cncn3C)C2=O)c1 (configuration not stated) | 98 | 0 | 420 | 47 | 80 | 52 | 9 | 0 | 0 | 300 | 27 | 0 | 99 |  |  |
| COC(=O)N1CCC(CN(C2Cc3cc(C#N)ccc3N(Cc3cncn3C)C2)S(=O)(=O)c2ccccn2)CC1 (configuration not stated) |  |  |  |  |  | 5.4 |  |  |  |  |  |  |  | 320 |  |
| Cn1cncc1CN1C(=O)C(N(Cc2ccc(S(C)(=O)=O)cc2)S(=O)(=O)c2ccccn2)Cc2cc(C#N)cnc21 (configuration not stated) | 48 |  | 3100 |  | 3 | 15 |  |  |  | > 5000 | 0 |  | 91 |  |  |
| Cn1cnc(S(=O)(=O)NC2Cc3cc(C#N)cnc3N(Cc3cncn3C)C2=O)c1 (configuration not stated) | 66 | 0 | > 5000 | 39 | 32 |  | 0 | 0 | 1 | > 5000 | 15 | 0 | 94 |  |  |
| COC(=O)N1CCC(CN(C2Cc3cc(C#N)ccc3N(Cc3cncn3C)C2)S(=O)(=O)c2cn(C)cn2)CC1 (configuration not stated) |  |  |  |  |  | 3.8 |  |  |  |  |  |  |  |  |  |
| COC(=O)N1CCC(CN(C2Cc3cc(C#N)cnc3N(Cc3cncn3C)C2=O)S(=O)(=O)c2ccccn2)CC1 (configuration not stated) | 88 |  | 320 |  | 16 |  |  |  |  | 310 | 0 |  | 97 |  |  |
| COC(=O)N1CCC(CN(C2Cc3cc(C#N)cnc3N(Cc3cncn3C)C2=O)S(=O)(=O)c2cn(C)cn2)CC1 (configuration not stated) | 95 | 0 | 350 | 85 | 71 | > 120 | 71 | 5 | 28 | 175 | 33 | 7 | 98 |  |  |
| Cn1cnc(S(=O)(=O)N(Cc2ccc(S(C)(=O)=O)cc2)C2Cc3cc(C#N)ccc3N(Cc3cncn3C)C2)c1 (configuration not stated) |  |  |  |  |  |  |  |  |  |  |  |  |  |  | 15.6 |
| Cn1cnc(S(=O)(=O)NC2Cc3cc(Br)cnc3N(Cc3cncn3C)C2=O)c1 (configuration not stated) | 28 | 0 | > 5000 | 51 | 0 |  | 8 | 16 | 8 | > 5000 | 0 | 5 | 74 |  |  |
